Activity calls are given as the source filed them. The rule behind the calls is not given here.
Assays:
[1] = biological target: T1, GABA-A receptor; alpha-1/beta-2/gamma-2 (Homo sapiens, UniProt P14867+P18507+P47870); experiment: Displacement of [3H]Ro15-1788 from recombinant GABA-A alpha1beta2gamma2 receptor benzodiazepine binding site (unknown origin) after 1 hr; assay type: protein-complex assay
T1 sequence (P14867 whole entry): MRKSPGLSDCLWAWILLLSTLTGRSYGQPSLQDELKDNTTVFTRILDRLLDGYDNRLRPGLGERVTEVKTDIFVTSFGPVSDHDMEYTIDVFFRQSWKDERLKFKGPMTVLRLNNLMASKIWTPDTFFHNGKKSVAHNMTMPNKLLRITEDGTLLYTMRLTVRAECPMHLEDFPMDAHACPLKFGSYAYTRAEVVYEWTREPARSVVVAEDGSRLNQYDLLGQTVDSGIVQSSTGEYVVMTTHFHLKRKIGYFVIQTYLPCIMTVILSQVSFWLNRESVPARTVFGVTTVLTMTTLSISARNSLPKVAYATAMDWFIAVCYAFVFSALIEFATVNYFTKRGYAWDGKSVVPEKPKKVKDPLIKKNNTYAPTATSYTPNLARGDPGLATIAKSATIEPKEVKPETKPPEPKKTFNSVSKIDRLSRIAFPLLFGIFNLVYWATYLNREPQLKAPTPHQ
T1 sequence (P47870 whole entry): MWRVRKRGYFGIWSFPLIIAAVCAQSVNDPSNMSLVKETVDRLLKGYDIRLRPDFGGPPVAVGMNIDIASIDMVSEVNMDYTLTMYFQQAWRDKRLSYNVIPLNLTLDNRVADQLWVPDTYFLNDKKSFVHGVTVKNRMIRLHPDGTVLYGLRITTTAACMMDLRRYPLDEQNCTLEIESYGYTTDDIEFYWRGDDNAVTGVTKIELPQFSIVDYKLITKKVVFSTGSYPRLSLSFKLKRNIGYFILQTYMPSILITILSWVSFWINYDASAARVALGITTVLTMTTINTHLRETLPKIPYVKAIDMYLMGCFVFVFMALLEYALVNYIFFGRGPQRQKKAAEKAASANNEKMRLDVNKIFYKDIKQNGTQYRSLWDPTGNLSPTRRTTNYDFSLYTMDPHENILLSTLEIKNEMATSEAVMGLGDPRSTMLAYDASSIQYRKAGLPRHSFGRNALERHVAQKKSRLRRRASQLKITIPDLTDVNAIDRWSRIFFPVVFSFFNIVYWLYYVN
T1 sequence (P18507 whole entry): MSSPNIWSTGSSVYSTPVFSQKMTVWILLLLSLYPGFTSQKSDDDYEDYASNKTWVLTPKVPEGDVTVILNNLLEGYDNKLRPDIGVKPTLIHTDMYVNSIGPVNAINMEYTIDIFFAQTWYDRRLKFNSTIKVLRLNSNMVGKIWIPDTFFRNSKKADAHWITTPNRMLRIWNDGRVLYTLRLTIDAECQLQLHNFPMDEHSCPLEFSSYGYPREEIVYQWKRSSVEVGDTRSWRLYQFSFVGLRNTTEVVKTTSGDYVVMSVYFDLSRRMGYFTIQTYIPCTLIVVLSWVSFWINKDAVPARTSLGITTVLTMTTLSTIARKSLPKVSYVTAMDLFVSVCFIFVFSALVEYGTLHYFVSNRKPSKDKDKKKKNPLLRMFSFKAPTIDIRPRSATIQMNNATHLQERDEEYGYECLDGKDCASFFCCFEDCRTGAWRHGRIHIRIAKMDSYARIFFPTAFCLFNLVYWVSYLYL
Summary of the method: (§1)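 Membranes came from clonal mammalian cell lines expressing α1β2γ2, α2β2γ2 or α5β3γ2 receptors, grown in MEM/EBSS with 10% FCS at 37 °C. Membranes were resuspended in 10 mM potassium phosphate, pH 7.4, with 100 mM KCl. Assays used 1–2 nM [3H]Ro15-1788 and test compound from 10^-9 to 10^-5 M, at least six concentrations. Diazepam at 10^-5 M defined nonspecific binding. Incubation ran 1 h at 4 °C. Single-point % inhibition was measured at 10 µM, and Ki by curve fitting; n = 5, in duplicate.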

[2] = biological target: GABA A receptor alpha-2/beta-2/gamma-2 (Homo sapiens) (UniProt P47870+P18507+P47869); experiment: Displacement of [3H]Ro15-1788 from recombinant GABA-A alpha2beta2gamma2 receptor benzodiazepine binding site (unknown origin) at 10 uM after 1 hr relative to control; assay type: protein-complex assay; summary of the method: as §1
Rattus norvegicus [3] = experiment: Procognitive effect in Harlan Wistar rat assessed as exploring time of familiar rat during social investigatory behaviour at 1 mg/kg, po administered 30 mins prior to testing measured for 5 mins by social learning test (reference value: 27.6 secs); assay type: functional
Mus musculus [4] = experiment: Cognitive enhancing effect in CD1 albino mouse assessed as increase in retention latency at 0.1 to 10 mg/kg, po administered 30 mins prior to testing measured after 24 hrs by passive avoidance test relative to control; assay type: functional, organism-based
Summary of the method: (§2)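 Step-through passive avoidance in male CD-1 mice (22–24 g). Test drugs were given po, suspended in 1% carboxymethylcellulose at 10 ml/kg, 30 min before the training session. For the antiamnesic arm, scopolamine 1.5 mg/kg was injected immediately after punishment. Retention latency was compared with CMC-treated controls, n = 10–12 mice per group.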

Rattus norvegicus [5] = experiment: Procognitive effect in Harlan Wistar rat assessed as decrease in exploring time of unfamiliar rat during social investigatory behaviour at 0.3 to 10 mg/kg, po administered 30 mins prior to testing measured for 5 mins by social learning test relative to control; assay type: functional, organism-based
Mus musculus [6] = experiment: Anticonvulsant activity in CD1 albino mouse assessed as protection against pentylenetetrazole-induced convulsions at 1 mg/kg, po administered 30 mins prior to pentylenetetrazole challenge measured over 30 mins (reference value: 7.1%); assay type: functional
Mus musculus [7] = experiment: Antiamnesic activity in CD1 albino mouse assessed as reversal of scopolamine-induced amnesia at 0.1 mg/kg, po administered 30 mins prior to scopolamine challenge measured after 24 hrs by passive avoidance test; assay type: functional, organism-based; parameters: dose 0.1 mg/kg; summary of the method: as §2
Rattus norvegicus [8] = experiment: Procognitive effect in Harlan Wistar rat assessed as exploring time of familiar rat during social investigatory behaviour at 0.3 mg/kg, po administered 30 mins prior to testing measured for 5 mins by social learning test (reference value: 27.6 secs); assay type: functional
Rattus norvegicus [9] = experiment: Procognitive effect in Harlan Wistar rat assessed as exploring time of familiar rat during social investigatory behaviour at 10 mg/kg, po administered 30 mins prior to testing measured for 5 mins by social learning test (reference value: 27.6 secs); assay type: functional
[10] = biological target: T2, Gamma-aminobutyric acid receptor subunit alpha-5 (Homo sapiens, UniProt P18507+P31644+P47870); experiment: Displacement of [3H]Ro15-1788 from recombinant GABA-A alpha5beta2gamma2 receptor benzodiazepine binding site (unknown origin) after 1 hr
T2 sequence (P31644 whole entry): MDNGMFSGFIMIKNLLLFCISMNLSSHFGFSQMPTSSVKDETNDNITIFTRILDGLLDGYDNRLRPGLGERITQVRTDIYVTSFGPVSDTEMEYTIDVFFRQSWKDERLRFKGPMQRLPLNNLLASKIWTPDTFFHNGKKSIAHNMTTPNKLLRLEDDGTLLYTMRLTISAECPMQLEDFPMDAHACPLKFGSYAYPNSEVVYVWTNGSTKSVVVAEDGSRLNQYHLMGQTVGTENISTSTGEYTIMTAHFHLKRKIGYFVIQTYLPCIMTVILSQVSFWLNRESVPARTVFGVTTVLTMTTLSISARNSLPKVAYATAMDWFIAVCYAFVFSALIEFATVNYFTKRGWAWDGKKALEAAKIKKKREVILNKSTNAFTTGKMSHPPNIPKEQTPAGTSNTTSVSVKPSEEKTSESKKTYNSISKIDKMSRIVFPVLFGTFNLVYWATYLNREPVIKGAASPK

[11] = Displacement of [3H]Ro15-1788 from GABA-A receptor benzodiazepine binding site in bovine cerebral cortex membranes after 1 hr; assay type: cell membranes, Bos taurus, Membrane
Mus musculus [12] = experiment: Anxiolytic activity in CD1 albino mouse assessed as increase in time spent in illuminated side at 1 mg/kg, po administered 30 mins prior to testing measured for 5 mins by light-dark box test; assay type: functional, organism-based; parameters: dose 1 mg/kg
Summary of the method: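 Light/dark box: two equal acrylic compartments, one lit by a 60 W lamp, joined by a floor-level opening. Male CD-1 mice were dosed po in 1% CMC 30 min before the test, then placed in the centre of the lit side facing away from the dark side. Over 5 min, transfers and time in the light side were recorded, n = 8 mice per group.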

Mus musculus [13] = experiment: Neurotoxicity in CD1 albino mouse assessed as decrease in number of falls from rotating rod at 10 mg/kg, po by rota-rod test relative to control; assay type: toxicity, organism-based; parameters: dose 10 mg/kg, route oral; conditions: in vivo, TDE = time-dependent effect
Summary of the method: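 Motor coordination was tested on a rota-rod turning at 24 rpm in male CD-1 mice dosed po in 1% CMC. Falls within 30 s were counted at a pretest and at 15, 30, 45 and 60 min after dosing. Each value is the mean of five mice, compared with CMC-treated controls.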

- Ki [1]: 0.45 nM
- inhibition [2]: 37%
- Ki [10]: 24.9 nM
- Ki [11]: 0.33 nM
SMILES: [O-][n+]1nc2c(I)cnn2c2cc(NCc3cccnc3)ccc21
- Time (Rattus norvegicus [3]): 43.7 s
- Activity (Mus musculus [4]): Active
- Activity (Rattus norvegicus [5]): inactive
- Activity (Mus musculus [6]): 0%
- Activity (Mus musculus [7]): Active
- Time (Rattus norvegicus [8]): 29.4 s
- Time (Rattus norvegicus [9]): 42.5 s
- Activity (Mus musculus [12]): inactive
- Activity (Mus musculus [13]): tde
